Laboratory results from PMC2924166 (Proteins, 2009).

Legend:
Type in all cases: binding
WT CaM1–148 = WT CaM1–148 (Rattus norvegicus, UniProt P0DP29); test: Fluorescence anisotropy titration of Fl-CaMKIIp with WT CaM1–148
[1] = Equilibrium calcium titration of CaM, sites I and II; conditions: pH 7.4, 22°C
Procedure, shortened: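 Recombinant CaM constructs (1–148, 1–80) at 2 μM were used alone or with 10 μM CaMKII CaM-binding-domain peptide (residues 290–309, 1:5). CaCl2 was titrated to 1 nM–0.01 M. Phe fluorescence was read at ex 250/em 280 nm. Free Ca2+ came from 0.1 μM Oregon Green, or XRhod5F with peptide. Runs were done ≥3 times, normalized, and fit by nonlinear least squares to ΔG1, ΔG2.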

[2] = Equilibrium calcium titration of CaM, sites III and IV; conditions: pH 7.4, 22°C
[3] = Calcium affinity of fluorescent indicator dyes; conditions: higher affinity for calcium
[4] = peptide equivalent 0, 2 μM CaM, 50 mM HEPES, 100 mM KCl, 1 mM MgCl2, 0.05 mM EGTA, 5 mM NTA, Oregon Green, repeated at least three times

## CC[C@H](C)[C@H](NC(=O)[C@H](C)NC(=O)CNC(=O)[C@H](CCCCN)NC(=O)[C@H](CC(C)C)NC(=O)[C@H](CCCCN)NC(=O)[C@H](CCCNC(=N)N)NC(=O)[C@H](CCCNC(=N)N)NC(=O)[C@H](C)NC(=O)[C@H](CC(N)=O)NC(=O)[C@H](Cc1ccccc1)NC(=O)[C@H](CCCCN)NC(=O)[C@H](CCCCN)NC(=O)[C@@H](N)CC(C)C)C(=O)N[C@@H](CC(C)C)C(=O)N[C@H](C(=O)N[C@H](C(=O)N[C@@H](CCSC)C(=O)N[C@@H](CC(C)C)C(=O)N[C@@H](C)C(=O)O)[C@@H](C)O)[C@@H](C)O [CaMKIIp]
WT CaM1–148; 10 μM CaM1–148, 23 nM calcium
  level of saturation of CaMKIIp by CaM1–148: less than 10%
WT CaM1–148; 10 μM CaM1–148, 311 nM calcium
  level of saturation of CaMKIIp by CaM1–148: more than 95%
WT CaM1–148; Kd of (Ca^2+)4-CaM1–148 for Fl-CaMKIIp, 10 mM CaCl2, stoichiometric range, upper limit
  Kd: ≤ 10 nM
WT CaM1–148; apo, 2 μM CaM, 10 μM CaMKIIp
  concentration of apo CaM-CaMKIIp in presence of 5 eq. CaMKIIp: ≤ 10%

## CaM1–80: N-domain fragment of calmodulin, residues 1–80
[1]; [4]
  ΔG1 of calcium binding, sites I and II: -5.92 ± 0.38 kcal/mol
[1]; peptide equivalent 0
  ΔGc, sites I and II: -1.73 ± 0.68 kcal/mol
[1]; peptide equivalent 5 (CaMKIIp)
  ΔGc, sites I and II: -3.38 ± 1.18 kcal/mol

## CaM76–148: C-domain fragment of calmodulin, residues 76–148
[2]; [4]
  ΔG1 of calcium binding, sites III and IV: -5.45 ± 0.51 kcal/mol
[2]; peptide equivalent 0
  ΔGc, sites III and IV: -4.57 ± 1.15 kcal/mol
[2]; peptide equivalent 5 (CaMKIIp)
  ΔGc, sites III and IV: -2.81 ± 0.47 kcal/mol

## XRhod5F
[3]
  lower Kd for calcium versus Oregon Green: ~ 20 fold
